Test results from paper PMC3616455 (Molecular Pharmaceutics, 2013).
Residues, ends and D or L forms follow the SMILES beside them.

Assays:
[1] = target: T1, HCMV A143T/A144T protease mutant (Human cytomegalovirus, UniProt P16753, A143T/A144T); test: Esterase activity toward p-nitrophenol; format: biochemical; settings: for hydrolysis by HCMV protease (in words): up to 10 min at 30 °C
T1 sequence (P16753 1-256 A143T/A144T limits assumed): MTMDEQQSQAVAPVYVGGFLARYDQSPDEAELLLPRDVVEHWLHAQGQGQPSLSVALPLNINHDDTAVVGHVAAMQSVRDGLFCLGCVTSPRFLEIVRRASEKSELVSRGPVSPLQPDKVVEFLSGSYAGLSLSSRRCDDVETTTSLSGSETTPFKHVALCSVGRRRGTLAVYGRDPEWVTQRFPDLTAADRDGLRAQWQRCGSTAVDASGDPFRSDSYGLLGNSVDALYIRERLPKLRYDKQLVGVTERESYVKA
How it was run: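 Catalytic-domain His-tagged A143T/A144T mutant, expressed in E. coli BL21(DE3) and Ni-NTA purified, 10 μg/mL, preincubated 3 min in 100 mM phosphate pH 7.4 with 0.5 M Na2SO4 and 10% glycerol. Boc-Xaa-ONp (50 μM) then added at 30 °C for up to 10 min. p-Nitrophenol release read at 405 nm every 30 s. Boc-Ala-ONp kinetics run in 50 mM Tris pH 7.4.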

[2] = Solubility of the model ester; format: physicochemical
HCMV protease = settings: substrate hydrolysis, literature data; cited from earlier work
[3] = substrate hydrolysis, 10 μg/mL protease, 50 mM Tris buffer (pH 7.4)

For `C[C@H](NC(=O)OC(C)(C)C)C(=O)Oc1ccc([N+](=O)[O-])cc1` [Boc-L-Ala-ONp], the “specific activity relative to Boc-L-Gly-ONp and Boc-L-Phe-ONp (higher)” value ([1]; 50 μM ester, 10 μg/mL protease) was about 5 fold, the specific activity ([1]; 50 μM ester, 10 μg/mL protease, 30 °C) was 190 nmol/min/mg protein and the “affinity relative to N-Ac-Tbg-Tbg-Asn(NMe2)-Ala-AMC (less)” value ([1]; comparison of Km values) was “about 10 fold”. For the same molecule, the “turnover rate (kcat) relative to the peptide compound (faster)” value ([1]; comparison of kcat values) was 10 fold, the Km [1, 3] was 163 µM and the kcat [1, 3] was 0.397 s^–1. The “solubility (in words)” value [2] was “low solubility”.
In the case of `CC(C)(C)OC(=O)N[C@@H](CCC(N)=O)C(=O)Oc1ccc([N+](=O)[O-])cc1` [Boc-L-Gln-ONp], the “hydrolysis by HCMV protease (in words)” value ([1]; 50 μM ester, 10 μg/mL protease) is reported as “not hydrolyzed”.
For `CC(C)(C)OC(=O)NCC(=O)NCC(=O)Oc1ccc([N+](=O)[O-])cc1` [Boc-L-Gly-L-Gly-ONp] (HELM PEPTIDE1{[CC(C)(C)OC(=O)[*:2]].G.G.[O=[N+]([O-])c1ccc(O[*:1])cc1]}$$$$V2.0), the “hydrolysis by HCMV protease (in words)” value ([1]; 50 μM ester, 10 μg/mL protease) was “slower than that of Boc-L-Gly-ONp”.
For `CCC(C)C(NC(=O)OC(C)(C)C)C(=O)Oc1ccc([N+](=O)[O-])cc1` [Boc-L-Ile-ONp], the “hydrolysis by HCMV protease (in words)” value ([1]; 50 μM ester, 10 μg/mL protease) was “not hydrolyzed”.
For `CC(C)CC(NC(=O)OC(C)(C)C)C(=O)Oc1ccc([N+](=O)[O-])cc1` [Boc-L-Leu-ONp], the “hydrolysis by HCMV protease (in words)” value ([1]; 50 μM ester, 10 μg/mL protease) was “not hydrolyzed”.
In the case of `CC(C)[C@H](NC(=O)OC(C)(C)C)C(=O)Oc1ccc([N+](=O)[O-])cc1` [Boc-L-Val-ONp], the “hydrolysis by HCMV protease (in words)” value ([1]; 50 μM ester, 10 μg/mL protease) is reported as “not hydrolyzed”.
In the case of N-Ac-Tbg-Tbg-Asn(NMe2)-Ala-AMC, the Km (HCMV protease) is listed as 13.2 µM and the kcat (HCMV protease) is listed as 0.035 ^b s^–1.
